Reference: ChEMBL document CHEMBL4229380, “Arylureas derived from colchicine: Enhancement of colchicine oncogene downregulation activity” (Eur J Med Chem, 2018)
pIC50: −log10 of the molar value.

Columns and labels:
HT-29 [1] = assay: Effect on c-MYC gene expression in human HT-29 cells assessed as c-MYC level at 5 nM after 48 hrs by RT-qPCR analysis; assay type: functional
Procedure, shortened: (§1)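 HT-29 cells at 70–80% confluence were seeded at 1.5×10^5 per well and left 24 h, then treated 48 h, with DMSO as control. Total RNA was extracted and VEGF-A, c-Myc and hTERT were quantified by TaqMan qPCR, normalized to β-actin and to living cell number. Results are % expression versus control, at least three measurements.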

HT-29 [2] = assay: Induction of apoptosis in human HT-29 cells assessed as apoptotic cells at 5 nM after 48 hrs by Annexin V-FITC staining-based flow cytometric analysis (reference value: 13 +/- 3%); assay type: functional
HT-29 [3] = assay: Effect on VEGF protein expression in human HT-29 cells assessed as secreted VEGF level in culture media at 5 nM after 48 hrs by ELISA
HT-29 [4] = assay: Effect on VEGF gene expression in human HT-29 cells assessed as VEGF level at 5 nM after 48 hrs by RT-qPCR analysis; assay type: functional; procedure, shortened: as §1
HT-29 [5] = assay: Effect on hTERT gene expression in human HT-29 cells assessed as hTERT level at 5 nM after 48 hrs by RT-qPCR analysis; assay type: functional; procedure, shortened: as §1
HT-29 [6] = assay: Induction of apoptosis in human HT-29 cells assessed as viable cells at 5 nM after 48 hrs by Annexin V-FITC staining-based flow cytometric analysis (reference value: 82 +/- 1%); assay type: functional; settings: HT-29, 48 h, read-out: Activity
HEK293 = assay: Antiproliferative activity against human HEK293 cells after 2 days by MTT assay; assay type: cell-based; settings: HEK293, 48 h
Procedure, shortened: (§2)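 Cells (5×10^3 per well) in DMEM with 10% FBS, glucose, glutamine and antibiotics were exposed to serial dilutions (stocks in DMSO) for 2 days at 37 °C, 5% CO2. MTT was added for 3 h, formazan was dissolved in DMSO and absorbance read at 490 nm. Viability was taken as % of untreated cells. IC50 was read graphically from three independent experiments.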

MCF7 = assay: Antiproliferative activity against human MCF7 cells after 2 days by MTT assay; assay type: functional, cell-based; settings: MCF7, 48 h; procedure, shortened: as §2
HT-29 [7] = assay: Antiproliferative activity against human HT-29 cells after 2 days by MTT assay; assay type: functional, cell-based; settings: HT-29, 48 h; procedure, shortened: as §2
HeLa = assay: Antiproliferative activity against human HeLa cells after 2 days by MTT assay; assay type: functional, cell-based; settings: 48 h; procedure, shortened: as §2
HT-29 [8] = assay: Effect on VEGFR2 protein expression in human HT-29 cells assessed as VEGFR2 level at 5 nM after 48 hrs by ELISA; assay type: functional
Procedure, shortened: (§3)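 HT-29 cells (1.5×10^5 per well, 24 h pre-culture) were treated 48 h and washed in PBS. They were lysed in Tris pH 7.4 buffer with detergents, phosphatase inhibitors, PMSF and protease inhibitors. Lysates were adjusted to 200 µg/mL protein (Bradford) and total c-Myc or VEGFR-2 was measured by sandwich ELISA kit. Values are % of DMSO control, ≥3 measurements.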

HT-29 [9] = assay: Effect on c-MYC protein expression in human HT-29 cells assessed as c-MYC level at 5 nM after 48 hrs by ELISA; assay type: functional; procedure, shortened: as §3
HT-29 [10] = assay: Induction of apoptosis in human HT-29 cells assessed as necrotic cells at 5 nM after 48 hrs by Annexin V-FITC staining-based flow cytometric analysis (reference value: 2 +/- 6%); assay type: functional
HT-29 [11] = assay: Induction of apoptosis in human HT-29 cells assessed as necrotic cells at 20 nM after 48 hrs by Annexin V-FITC staining-based flow cytometric analysis (reference value: 2 +/- 6%); assay type: functional
HT-29 [12] = assay: Induction of apoptosis in human HT-29 cells assessed as apoptotic cells at 20 nM after 48 hrs by Annexin V-FITC staining-based flow cytometric analysis (reference value: 13 +/- 3%); assay type: functional
HT-29 [13] = assay: Induction of apoptosis in human HT-29 cells assessed as viable cells at 20 nM after 48 hrs by Annexin V-FITC staining-based flow cytometric analysis (reference value: 82 +/- 1%); assay type: functional; settings: HT-29, 48 h, read-out: Activity
HT-29 [14] = assay: Effect on VEGFR2 protein expression in human HT-29 cells assessed as VEGFR2 level at 15 nM after 48 hrs by ELISA; assay type: functional; procedure, shortened: as §3
HT-29 [15] = assay: Effect on VEGF protein expression in human HT-29 cells assessed as secreted VEGF level in culture media at 15 nM after 48 hrs by ELISA
HT-29 [16] = assay: Effect on hTERT gene expression in human HT-29 cells assessed as hTERT level at 15 nM after 48 hrs by RT-qPCR analysis; assay type: functional; procedure, shortened: as §1
HT-29 [17] = assay: Induction of apoptosis in human HT-29 cells assessed as necrotic cells at 15 nM after 48 hrs by Annexin V-FITC staining-based flow cytometric analysis (reference value: 2 +/- 6%); assay type: functional
HT-29 [18] = assay: Effect on c-MYC protein expression in human HT-29 cells assessed as c-MYC level at 15 nM after 48 hrs by ELISA; assay type: functional; procedure, shortened: as §3
HT-29 [19] = assay: Effect on VEGF gene expression in human HT-29 cells assessed as VEGF level at 15 nM after 48 hrs by RT-qPCR analysis; assay type: functional; procedure, shortened: as §1
HT-29 [20] = assay: Induction of apoptosis in human HT-29 cells assessed as apoptotic cells at 15 nM after 48 hrs by Annexin V-FITC staining-based flow cytometric analysis (reference value: 13 +/- 3%); assay type: functional
HT-29 [21] = assay: Effect on c-MYC gene expression in human HT-29 cells assessed as c-MYC level at 15 nM after 48 hrs by RT-qPCR analysis; assay type: functional; procedure, shortened: as §1
HT-29 [22] = assay: Induction of apoptosis in human HT-29 cells assessed as viable cells at 15 nM after 48 hrs by Annexin V-FITC staining-based flow cytometric analysis (reference value: 82 +/- 1%); assay type: functional; settings: HT-29, 48 h, read-out: Activity

SMILES | pIC50 (HEK293) | pIC50 (MCF7) | pIC50 (HT-29 [7]) | pIC50 (HeLa) | further results
COc1ccc(NC(=O)N[C@H]2CCc3cc(OC)c(OC)c(OC)c3-c3ccc(OC)c(=O)cc32)cc1 | 7.85 | 7.89 | 8.40 | 8.19 | Activity (HT-29 [1]): 55%; Activity (HT-29 [2]): 35%; Activity (HT-29 [3]): 44%; Activity (HT-29 [4]): 70%; Activity (HT-29 [5]): 91%; viability at 0.005 µM (HT-29 [6]): 64%; Activity (HT-29 [8]): 95%; Activity (HT-29 [9]): 61%; Activity (HT-29 [10]): 1%
COc1cc2c(c(OC)c1OC)-c1ccc(OC)c(=O)cc1[C@@H](NC(=O)Nc1ccccc1F)CC2 | 8.30 | 8.22 | 8.33 | 8.22 | 
COc1cc2c(c(OC)c1OC)-c1ccc(OC)c(=O)cc1[C@@H](NC(=O)Nc1ccccc1C#N)CC2 | 7.96 | 7.96 | 7.96 | 8.00 | 
COc1cc2c(c(OC)c1OC)-c1ccc(OC)c(=O)cc1[C@@H](NC(=O)Nc1ccc(F)cc1Cl)CC2 | 8.77 | 8.92 | 8.76 | 8.30 | Activity (HT-29 [1]): 58%; Activity (HT-29 [2]): 53%; Activity (HT-29 [3]): 67%; Activity (HT-29 [4]): 64%; Activity (HT-29 [5]): 80%; viability at 0.005 µM (HT-29 [6]): 46%; Activity (HT-29 [8]): 15%; Activity (HT-29 [9]): 104%; Activity (HT-29 [10]): 1%
COc1cc2c(c(OC)c1OC)-c1ccc(OC)c(=O)cc1[C@@H](NC(=O)Nc1ccc(Cl)cc1Cl)CC2 | 7.49 | 7.62 | 7.51 | 7.38 | 
COc1cc2c(c(OC)c1OC)-c1ccc(OC)c(=O)cc1[C@@H](NC(=O)Nc1ccc3ccccc3c1)CC2 | 8.15 | 8.00 | 8.10 | 8.15 | 
COc1cc2c(c(OC)c1OC)-c1ccc(OC)c(=O)cc1[C@@H](NC(=O)Nc1c(C)cccc1C)CC2 | 6.66 | 6.62 | 6.89 | 6.62 | 
COc1cc2c(c(OC)c1OC)-c1ccc(OC)c(=O)cc1[C@@H](NC(=O)Nc1c(Cl)cccc1Cl)CC2 | 7.38 | 7.89 | 7.40 | 7.66 | 
COc1cc2c(c(OC)c1OC)-c1ccc(OC)c(=O)cc1[C@@H](NC(=O)Nc1ccc(F)cc1)CC2 | 7.89 | 8.00 | 8.30 | 8.00 | Activity (HT-29 [1]): 52%; Activity (HT-29 [2]): 47%; Activity (HT-29 [3]): 55%; Activity (HT-29 [4]): 59%; Activity (HT-29 [5]): 70%; viability at 0.005 µM (HT-29 [6]): 51%; Activity (HT-29 [8]): 63%; Activity (HT-29 [9]): 105%; Activity (HT-29 [10]): 2%
COc1cc2c(c(OC)c1OC)-c1ccc(OC)c(=O)cc1[C@@H](NC(=O)Nc1c(Cl)cc(F)cc1Cl)CC2 | 7.04 | 7.85 | 7.52 | 7.70 | 
COc1cc2c(c(OC)c1OC)-c1ccc(OC)c(=O)cc1[C@@H](NC(=O)NC1CCCCC1)CC2 | 7.01 | 7.05 | 7.43 | 7.06 | 
COc1cc2c(c(OC)c1OC)-c1ccc(OC)c(=O)cc1[C@@H](NC(=O)Nc1cc(F)cc(F)c1)CC2 | 8.00 | 7.70 | 8.00 | 7.80 | 
COc1cc2c(c(OC)c1OC)-c1ccc(OC)c(=O)cc1[C@@H](NC(=O)Nc1cccc(Cl)c1)CC2 | 8.34 | 6.43 | 8.37 | 8.10 | Activity (HT-29 [1]): 104%; Activity (HT-29 [2]): 37%; Activity (HT-29 [3]): 114%; Activity (HT-29 [4]): 95%; Activity (HT-29 [5]): 90%; viability at 0.005 µM (HT-29 [6]): 62%; Activity (HT-29 [8]): 15%; Activity (HT-29 [9]): 87%; Activity (HT-29 [10]): 1%
COc1cc2c(c(OC)c1OC)-c1ccc(OC)c(=O)cc1[C@@H](NC(=O)Nc1cccc3ccccc13)CC2 | 8.05 | 7.77 | 7.95 | 7.80 | 
COc1cc2c(c(OC)c1OC)-c1ccc(OC)c(=O)cc1[C@@H](NC(=O)Nc1cc(C(F)(F)F)cc(C(F)(F)F)c1)CC2 | 5.82 | 5.74 | 5.59 | 5.77 | Activity (HT-29 [11]): 1%; Activity (HT-29 [12]): 4%; viability at 0.02 µM (HT-29 [13]): 96%
COc1cc2c(c(OC)c1OC)-c1ccc(OC)c(=O)cc1[C@@H](NC(=O)Nc1ccccc1OC(F)(F)F)CC2 | 8.30 | 8.36 | 8.42 | 8.52 | 
COc1cc2c(c(OC)c1OC)-c1ccc(OC)c(=O)cc1[C@@H](NC(=O)Nc1ccc(C(F)(F)F)cc1Cl)CC2 | 6.66 | 6.70 | 6.72 | 6.66 | 
COc1cc2c(c(OC)c1OC)-c1ccc(OC)c(=O)cc1[C@@H](NC(=O)Nc1ccccc1)CC2 | 8.00 | 7.92 | 7.96 | 7.92 | 
COc1cc2c(c(OC)c1OC)-c1ccc(OC)c(=O)cc1[C@@H](NC(=O)Nc1c(F)cccc1F)CC2 | 7.34 | 7.38 | 7.60 | 7.74 | Activity (HT-29 [14]): 35%; Activity (HT-29 [15]): 11%; Activity (HT-29 [16]): 36%; Activity (HT-29 [17]): 1%; Activity (HT-29 [18]): 42%; Activity (HT-29 [19]): 38%; Activity (HT-29 [20]): 12%; Activity (HT-29 [21]): 88%; viability at 0.015 µM (HT-29 [22]): 87%
